Results: ChEMBL document CHEMBL1782042, “Efficient microwave-assisted synthesis and antitumor activity of novel 4,4'-methylenebis[2-(3-aryl-4,5-dihydro-1H-pyrazol-5-yl)phenols]” (Eur J Med Chem, 2011)

Experiments:
[1] = tested on: HCT-15; assay: Anticancer activity against human HCT15 cells after 48 hrs by sulforhodamine B assay; format: functional; conditions: HCT-15, 48 h
In short: (§1)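 NCI 60-cell-line in vitro screen, second stage: five concentration levels (100, 10, 1.0, 0.1 and 0.01 μM) with 48 h continuous drug exposure. Cell growth was estimated by sulforhodamine B protein staining. GI50 is the drug concentration that gives a 50% reduction in net protein increase relative to control cells over the incubation.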

[2] = tested on: UO-31; assay: Cytotoxicity against human UO31 cells; format: cell-based
In short: (§2)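 NCI 60 human tumour cell line screen; five concentration levels (100, 10, 1.0, 0.1 and 0.01 μM), 48 h continuous drug exposure. Cell growth estimated by sulforhodamine B (SRB) protein staining. GI50 taken as the drug concentration giving a 50% reduction in net protein increase relative to control cells over the incubation.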

[3] = tested on: MCF7; assay: Cytotoxicity against human MCF7 cells; format: cell-based
In short: (§3)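 NCI 60 human tumour cell line screen, second stage at five concentrations (100, 10, 1.0, 0.1 and 0.01 μM). Continuous drug exposure for 48 h, with cell growth estimated by sulforhodamine B protein staining. GI50 is the drug concentration giving a 50% reduction in net protein increase relative to control cells over the incubation.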

[4] = tested on: Hs-578T; assay: Cytotoxicity against human Hs578T cells; format: cell-based; in short: as §3
[5] = tested on: BT-549; assay: Cytotoxicity against human BT549 cells; format: cell-based; in short: as §3
[6] = tested on: T47D; assay: Cytotoxicity against human T47D cells; format: cell-based; in short: as §2
[7] = tested on: MDA-MB-468; assay: Cytotoxicity against human MDA-MB-468 cells; format: cell-based; in short: as §3
[8] = tested on: SW-620; assay: Anticancer activity against human SW620 cells after 48 hrs by sulforhodamine B assay; format: functional; conditions: SW-620, 48 h
In short: (§4)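 NCI 60-cell-line screen, second stage. Five concentration levels (100, 10, 1.0, 0.1 and 0.01 μM), 48 h continuous drug exposure. Cell growth was estimated by sulforhodamine B protein staining. GI50 is the concentration giving a 50% reduction in net protein increase relative to control cells over the drug incubation. Compounds entered this stage after an earlier single-dose screen.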

[9] = tested on: SNB-19; assay: Anticancer activity against human SNB19 cells after 48 hrs by sulforhodamine B assay; format: functional; conditions: SNB-19, 48 h; in short: as §1
[10] = tested on: SNB-75; assay: Anticancer activity against human SNB75 cells after 48 hrs by sulforhodamine B assay; format: functional; conditions: SNB-75, 48 h; in short: as §4
[11] = tested on: U-251; assay: Anticancer activity against human U251 cells after 48 hrs by sulforhodamine B assay; format: functional; conditions: U-251, 48 h; in short: as §4
[12] = tested on: LOX IMVI; assay: Anticancer activity against human LOXIMVI cells after 48 hrs by sulforhodamine B assay; format: functional; in short: as §1
[13] = tested on: MDA-MB-435; assay: Anticancer activity against human MDA-MB-435 cells after 48 hrs by sulforhodamine B assay; format: functional; conditions: MDA-MB-435, 48 h; in short: as §1
[14] = tested on: SK-MEL-2; assay: Anticancer activity against human SK-MEL-2 cells after 48 hrs by sulforhodamine B assay; format: functional; conditions: SK-MEL-2, 48 h; in short: as §1
[15] = tested on: SK-MEL-5; assay: Anticancer activity against human SK-MEL-5 cells after 48 hrs by sulforhodamine B assay; format: functional; conditions: SK-MEL-5, 48 h; in short: as §1
[16] = tested on: OVCAR-4; assay: Anticancer activity against human OVCAR4 cells after 48 hrs by sulforhodamine B assay; format: functional; conditions: OVCAR-4, 48 h; in short: as §1
[17] = tested on: OVCAR-8; assay: Anticancer activity against human OVCAR8 cells after 48 hrs by sulforhodamine B assay; format: functional; conditions: OVCAR-8, 48 h; in short: as §1
[18] = tested on: NCI/ADR-RES; assay: Anticancer activity against human NCI/ADR-RES cells after 48 hrs by sulforhodamine B assay; format: functional; in short: as §1
[19] = tested on: 786-0; assay: Anticancer activity against human 786-0 cells after 48 hrs by sulforhodamine B assay; format: functional; conditions: 786-0, 48 h; in short: as §1
[20] = tested on: ACHN; assay: Anticancer activity against human ACHN cells after 48 hrs by sulforhodamine B assay; format: functional; in short: as §1
[21] = tested on: RXF 393; assay: Anticancer activity against human RXF393 cells after 48 hrs by sulforhodamine B assay; format: functional; conditions: RXF 393, 48 h; in short: as §1
[22] = tested on: SN12C; assay: Anticancer activity against human SN12C cells after 48 hrs by sulforhodamine B assay; format: functional; in short: as §1
[23] = tested on: UO-31; assay: Anticancer activity against human UO31 cells after 48 hrs by sulforhodamine B assay; format: functional; conditions: UO-31, 48 h; in short: as §4
[24] = tested on: MCF7; assay: Anticancer activity against human MCF7 cells after 48 hrs by sulforhodamine B assay; format: functional; conditions: MCF7, 48 h; in short: as §1
[25] = tested on: Hs-578T; assay: Anticancer activity against human Hs578T cells after 48 hrs by sulforhodamine B assay; format: functional; in short: as §1
[26] = tested on: BT-549; assay: Anticancer activity against human BT549 cells after 48 hrs by sulforhodamine B assay; format: functional; conditions: BT-549, 48 h; in short: as §1
[27] = tested on: T47D; assay: Anticancer activity against human T47D cells after 48 hrs by sulforhodamine B assay; format: functional; in short: as §4
[28] = tested on: MDA-MB-468; assay: Anticancer activity against human MDA-MB-468 cells after 48 hrs by sulforhodamine B assay; format: functional; conditions: MDA-MB-468, 48 h; in short: as §1
[29] = tested on: CCRF-CEM; assay: Cytotoxicity against human CCRF-CEM cells; format: cell-based; in short: as §3
[30] = tested on: K562; assay: Cytotoxicity against human K562 cells; format: cell-based; in short: as §3
[31] = tested on: RPMI-8226; assay: Cytotoxicity against human RPMI8226 cells; format: cell-based; in short: as §3
[32] = tested on: A549; assay: Cytotoxicity against human A549 cells; format: cell-based; in short: as §3
[33] = tested on: HOP-62; assay: Cytotoxicity against human HOP62 cells; format: cell-based; in short: as §3

In the case of `Cc1ccc(C2=NNC(c3cc(Cc4ccc(O)c(C5CC(c6ccc(C)cc6)=NN5)c4)ccc3O)C2)cc1` (stereo not drawn), the GI50 [1] is reported as 3.64 µM, the LC50 [2] is reported as greater than 100 µM and the LC50 [3] is reported as 71.8 µM. It also gave an LC50 [4] greater than 100 µM, an LC50 [5] greater than 100 µM and an LC50 [6] greater than 100 µM. The LC50 [7] was greater than 100 µM, the GI50 [8] was 7.96 µM and the GI50 [9] was 6.89 µM. The GI50 [10] was 4.98 µM, the GI50 [11] was 5.84 µM and the GI50 [12] was 7.38 µM. It also gave a GI50 [13] of 8.52 µM, a GI50 [14] of 5.9 µM and a GI50 [15] of 1.76 µM. The GI50 [16] was 5.36 µM, the GI50 [17] was 6.36 µM and the GI50 [18] was 7.39 µM. It also gave a GI50 [19] of 8.39 µM, a GI50 [20] of 5.56 µM and a GI50 [21] of 4.18 µM. The GI50 [22] was 8.84 µM, the GI50 [23] was 4.29 µM and the GI50 [24] was 3.3 µM. For the same compound, the GI50 [25] was 5.58 µM, the GI50 [26] was 4.66 µM and the GI50 [27] was 4.61 µM. It also gave a GI50 [28] of 2.97 µM, an LC50 [29] greater than 100 µM and an LC50 [30] greater than 100 µM. For the same compound, the LC50 [31] was greater than 100 µM, the LC50 [32] was greater than 100 µM and the LC50 [33] was greater than 100 µM.
